Legend:
HeLa = assay: MTT cytotoxicity assay, HeLa; format: cell-based, human; conditions: for IC50: read-out: IC50 HeLa, MTT, 48 h incubation; for selectivity factor HeLa: ratio of IC50 HEK-293 / HeLa
Summary of the method: (§1)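 Cells kept in DMEM with 10% FBS, 1% nonessential amino acids and 1% antibiotic-antimycotic at 37 °C, 95% humidity, CO2, and trypsinised at 80% confluence. Seeded 1 × 10^4 cells/well, grown 24 h, then exposed to test compound. MTT read-out at 570 nm, in triplicate. % growth inhibition = 100 − (AD × 100/AB), against vehicle wells.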

MCF-7 = assay: MTT cytotoxicity assay, MCF-7; format: cell-based, human; conditions: for IC50: read-out: IC50 MCF 7, MTT, 48 h incubation; for selectivity factor MCF-7: ratio of IC50 HEK-293 / MCF-7
Summary of the method: as §1

U87MG = assay: MTT cytotoxicity assay, U87MG; format: cell-based, human; conditions: for IC50: read-out: IC50 U87MG, MTT, 48 h incubation; for selectivity factor U87MG: ratio of IC50 HEK-293 / U87MG
Summary of the method: as §1

HEK293 = assay: MTT cytotoxicity assay, HEK293; format: cell-based, human; conditions: read-out: IC50 HEK293, 48 h incubation, normal cell line
Summary of the method: as §1

MCF-7 cells [1] = assay: Apoptosis, Annexin V FITC/PI assay; format: cell-based, human; conditions: 15 μM, 24 h
[2] = Fluorescence quantum yield; format: physicochemical; conditions: relative to quinine sulfate; 0.1% DMSO buffer solution, pH 7.2
Summary of the method: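 Relative emission quantum yield against quinine sulfate in H2SO4 (excitation 350 nm, emission 452 nm, ΦR 0.50). Calculated from integrated emission peak area, absorbance at λmax and refractive indices of sample and reference solvents.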

[3] = Lipophilicity, n-octanol/water partition coefficient by shake-flask method; format: physicochemical; conditions: UV detection
Summary of the method: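 Shake-flask partition: test compound dissolved in octanol/water and shaken 24 h. Phases separated by settling over 30 min or centrifuging 5000 rpm for 20 min, collected without cross-contamination. Compound in each phase quantified by UV-vis at room temperature. log Po/w = log([octanol]/[aqueous]); mean of three independent experiments.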

Solubility = format: physicochemical
[4] = Molar conductivity measurement; format: physicochemical; conditions: for molar conductance ^M in 10% DMSO: 10% aqueous DMSO; for molar conductance ^M in DMSO: pure DMSO
Summary of the method: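 Conductivity of test compound at 3 × 10^-5 M in DMSO and in aqueous DMSO, measured with a conductivity meter of cell constant 1.0 cm^-1.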

Ct-DNA [5] = assay: Ct-DNA binding by UV absorption titration; parameters: species or system calf; conditions: on titration with Ct-DNA, Tris-HCl/NaCl buffer
Summary of the method: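 UV absorbance titration: Ct-DNA (purity checked by OD 260/280) added stepwise from stock to test compound held fixed at 20 μM in 5 mM Tris-HCl/50 mM NaCl. Intrinsic binding constant Kb from slope/intercept of linear fit. Hypochromicity %H = (A0 − AF)/A0 × 100, AF taken when absorbance stops changing.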

Ct-DNA [6] = assay: Ethidium bromide displacement; format: binding, calf; conditions: for KSV, Stern–Volmer quenching constant: EtBr–Ct-DNA adduct
Summary of the method: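 EtBr–Ct-DNA adduct (EtBr 8 μM) titrated with test compound at 5–60 μM; drop in EtBr emission followed. KSV from linear Stern–Volmer fit of I0/I vs [complex]. Kapp from the concentration giving 50% quenching: Kapp × [compound]50 = KEtBr × [EtBr], with KEtBr 1.0 × 10^7 M^-1.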

BSA = BSA (Bos taurus, UniProt P02769); assay: BSA binding, tryptophan emission quenching; parameters: species or system bovine; conditions: for KBSA, Stern–Volmer quenching constant: BSA fluorescence at 340 nm; for K, binding constant with BSA / n, number of binding sites: Scatchard plot; for kq, quenching rate constant: from KBSA and τ0 = 1 × 10^–8 s
Sequence of BSA (P02769 25-607): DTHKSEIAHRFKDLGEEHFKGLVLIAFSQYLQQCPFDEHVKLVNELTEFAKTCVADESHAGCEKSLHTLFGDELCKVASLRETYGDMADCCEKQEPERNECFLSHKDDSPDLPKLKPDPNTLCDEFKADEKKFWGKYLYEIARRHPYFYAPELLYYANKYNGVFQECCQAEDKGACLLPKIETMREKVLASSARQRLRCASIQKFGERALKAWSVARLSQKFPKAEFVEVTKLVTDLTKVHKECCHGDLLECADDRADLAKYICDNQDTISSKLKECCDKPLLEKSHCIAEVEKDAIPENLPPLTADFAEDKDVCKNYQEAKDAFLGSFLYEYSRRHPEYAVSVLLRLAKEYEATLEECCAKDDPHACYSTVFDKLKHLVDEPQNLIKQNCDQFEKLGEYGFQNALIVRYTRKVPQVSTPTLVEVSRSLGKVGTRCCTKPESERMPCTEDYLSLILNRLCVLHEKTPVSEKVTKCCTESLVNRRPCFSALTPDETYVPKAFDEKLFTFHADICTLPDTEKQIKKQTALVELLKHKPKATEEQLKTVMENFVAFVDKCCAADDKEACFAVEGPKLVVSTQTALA
Summary of the method: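 BSA prepared at 2 × 10^-6 M in Tris-HCl/NaCl buffer and titrated with increasing amounts of aqueous test compound. Mixed gently 5 min after each addition; tryptophan emission read at 340 nm with excitation at 295 nm. KBSA from Stern–Volmer plot of I0/I vs [complex]; kq = KBSA/τ0 with τ0 1 × 10^-8. K and n from log((I0−I)/I) vs log[Q].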

Ct-DNA [7] = conditions: value reported in the literature; cited from earlier work
MCF-7 cells [8] = assay: Cell cycle analysis; format: cell-based, human; conditions: 8 μM, 24 h
Summary of the method: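 MCF-7 cells (1 × 10^6) grown 24 h, exposed to test compound in medium 24 h, then harvested by centrifugation. Fixed at 4 °C overnight and washed twice with cold PBS. Stained 15 min in the dark with 0.05 mg/ml PI plus 0.05 mg/ml RNaseA in sheath fluid. DNA content measured by flow cytometry to give percentage of cells in each cycle phase.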

Molecule	IC50 (HeLa)	IC50 (MCF-7)	IC50 (U87MG)	IC50 (HEK293)	quantum yield (ϕf) [2]	solubility in water / aqueous medium (Solubility)	molar conductance ^M in 10% DMSO [4]	molar conductance ^M in DMSO [4]	Δε, change in molar absorptivity (Ct-DNA [5])	KSV, Stern–Volmer quenching constant (Ct-DNA [6])	KBSA, Stern–Volmer quenching constant (BSA)	K, binding constant with BSA (BSA)	n, number of binding sites (BSA)	kq, quenching rate constant (BSA)	selectivity factor HeLa (HeLa)	selectivity factor MCF-7 (MCF-7)	selectivity factor U87MG (U87MG)	further results
N.N.[Cl][Pt][Cl] [cisplatin, cis-diamminedichloroplatinum(II), reference compound]	16.4 ± 0.16 µM	20.1 ± 1.6 µM	16.9 ± 2.1 µM	34.8 µM	–	–	–	–	–	–	–	–	–	–	–	–	–	early apoptosis (MCF-7 cells [1]): 12.00%; late apoptosis (MCF-7 cells [1]): 32.04%; necrotic cells (MCF-7 cells [1]): 3.12%
[Re^I(CO)3Cl(K^2-N,N-2-(2-(4-(4-(Pyridin-2-yl)-1H-1,2,3-triazol-1-yl)butoxy)phenyl)benzo[d]thiazole)] [Complex 7c]	19.4 ± 0.19 µM	40.9 ± 1.4 µM	76 ± 3.5 µM	> 100 µM	0.0140	poor solubility in water	22 S cm^2 mol^–1	9 S cm^2 mol^–1	27.12%	8.2 × 10^3 M^–1	0.296 × 10^6 M^–1	0.087 × 10^6 M^–1	1.21	2.9 × 10^13 M^–1 s^–1	5.15	2.44	1.31	log Po/w (n-octanol/water partition coefficient) [3]: 0.3180
CC[n+]1c(-c2ccccc2)c2cc(N)ccc2c2ccc(N)cc21 [EtBr, Ethidium bromide]	–	–	–	–	–	–	–	–	–	–	–	–	–	–	–	–	–	KEtBr, binding constant of EtBr to DNA (Ct-DNA [7]): 1.0 × 10^7 M^–1
[(η^5-Cp*)Ir^IIICl(K^2-N,N-2(2-(4-(4-(Pyridin-2-yl)-1H-1,2,3-triazol-1-yl)butoxy)phenyl)benzo[d]thiazole)]Cl [Complex 7b]	15.8 ± 0.7 µM	40.9 ± 1.8 µM	> 100 µM	> 100 µM	0.0004	very good solubility in aqueous medium	26 S cm^2 mol^–1	5 S cm^2 mol^–1	46.66%	4 × 10^3 M^–1	0.201 × 10^6 M^–1	0.057 × 10^6 M^–1	1.33	2.01 × 10^13 M^–1 s^–1	6.31	2.45	1	Kapp, apparent DNA-binding constant (Ct-DNA [6]; 50% quenching, [EtBr] = 8 μM, [DNA] = 120 μM): 0.14 × 10^7 M^–1
COc1cc2c(c(OC)c1OC)-c1ccc(OC)c(=O)cc1[C@@H](NC(C)=O)CC2 [colchicine]	–	–	–	–	–	–	–	–	–	–	–	–	–	–	–	–	–	G0/G1 phase cells (MCF-7 cells [8]): 54.11%; G2/M phase cells (MCF-7 cells [8]): 34.60%; S phase cells (MCF-7 cells [8]): 8.30%; sub-G0 phase cells (MCF-7 cells [8]): 0.64%
